Compounds with a hit are over-represented: about 4.1% of the library has one in this group of screens.
MPTP inh – blocks calcium-induced mitochondrial swelling | isolated mouse mitochondria, Ca2+ swelling absorbance, 30 min | 360,000 compounds, 1.4% hits | inhibition, % at 10 µM | AID 602449;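 active = inhibition of 50% or more, scaled per plate between neutral and stimulator controls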
ATG4B inhibitor – blocks human ATG4B protease cleavage of LC3 substrate. Q9Y4P1. ATG4B cleavage of LC3-PLA2, NBD-HPC fluorescence, 1 h. inhibition, % at 8.33 µM. 340,000 compounds, 0.51% hits; in the data active = inhibition above about 40%
Target sequence (Q9Y4P1 whole entry, looked up): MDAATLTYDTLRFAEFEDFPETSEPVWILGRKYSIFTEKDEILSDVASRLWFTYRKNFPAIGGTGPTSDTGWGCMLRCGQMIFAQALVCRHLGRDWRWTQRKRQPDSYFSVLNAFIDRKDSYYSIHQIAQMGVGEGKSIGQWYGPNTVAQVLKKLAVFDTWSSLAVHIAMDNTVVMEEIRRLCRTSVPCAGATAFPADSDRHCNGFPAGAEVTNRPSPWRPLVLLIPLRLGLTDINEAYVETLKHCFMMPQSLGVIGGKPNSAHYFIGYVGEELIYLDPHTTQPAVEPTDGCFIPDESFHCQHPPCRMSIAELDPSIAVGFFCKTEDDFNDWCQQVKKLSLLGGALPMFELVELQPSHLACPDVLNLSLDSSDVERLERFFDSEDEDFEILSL
MC4R barr agon – agonists of human melanocortin 4 receptor (MC4R) beta-arrestin. U2OS MC4R beta-arrestin complementation, luminescence; percent of melanotan II response, DMSO zero. 360,000 compounds, 0.98% hits. activation, % at 8.9 µM;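 active = activation above a per-plate cutoff, the mean activation of sample wells on that plate plus 3 SD, cut at about 8% in these data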
SMARCA2 act – SMARCA2 function activation, primary screen | MG213 cells, MMTV-luciferase reporter, dexamethasone, overnight | activation, % at 9.1 µM | 370,000 compounds, 1% hits | AID 652017; in the data active = activation above about 7.8%
MC4R antagonist – antagonists of human melanocortin 4 receptor (MC4R); P32245; MC4R-expressing cells, MTII-stimulated cAMP, LANCE TR-FRET; inhibition, % at 6.5 µM; 360,000 compounds, 0.48% hits;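 active = inhibition above its plate's cutoff, the mean of tested wells on that plate plus 3 SD, cut at about 29% in these data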
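Material – human MC4R-expressing U2OS cells · Repeats – no replicates · Detection – TR-FRET with Eu-cAMP and labeled anti-cAMP, 671 nm · Times – compound 30 min, challenge 1 h, detection 1 h · Compound – single nominal compound dose of 6.5 µM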
ATG4B confirm – confirmation of human ATG4B inhibitors; shares compounds with ATG4B inhibitor; ATG4B protease fluorescent substrate cleavage assay; inhibition, % at 8.33 µM; 320 compounds, 92% hits; in the data active = inhibition above about 39%
PLA2 counter – PLA2 (human) inhibition in ATG4B counter-screen. inhibition, % at 8.33 µM. 1,600 compounds, 66% hits. purified PLA2, NBD-C6-HPC fluorescence, 45 min. shares compounds with ATG4B inhibitor; in the data active = inhibition above about 50%
Target sequence (P04054 whole entry, looked up): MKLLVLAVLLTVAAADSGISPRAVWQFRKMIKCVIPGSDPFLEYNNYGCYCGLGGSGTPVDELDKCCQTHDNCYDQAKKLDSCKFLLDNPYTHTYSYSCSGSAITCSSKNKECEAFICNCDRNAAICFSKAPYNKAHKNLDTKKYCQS
A number is an active result; – = inactive; · = not tested or not shown.

SMILES | MPTP inh | ATG4B inhibitor | MC4R barr agon | SMARCA2 act | MC4R antagonist | PLA2 counter | others
Cc1cc(C=C2C(=O)c3ccccc3C2=O)c(C)n1-c1ccc(C(=O)O)cc1 | – | – | – | – | – | ·
Cc1noc(C)c1S(=O)(=O)N1CCCc2nc(-c3ccc(F)cc3)ccc21 | · | · | · | – | · | ·
CC(=O)Nc1nc(-c2ccc([N+](=O)[O-])cc2)cs1 | – | – | – | – | – | ·
O=S(=O)(c1ccc(Br)s1)N1CCc2ccccc2C1 | – | 57 | – | – | – | –
O=C(NCc1ccc(F)cc1)Nc1ccc(Cl)cc1 | – | 46 | – | – | – | 54
O=c1[nH]c(=S)[nH]c2c1C(c1ccc(Br)cc1)c1c([nH]c(=S)[nH]c1=O)O2 | – | 53 | – | – | – | – | ATG4B confirm=–
O=C(/C=C/c1ccc(S(=O)(=O)NCc2ccco2)cc1)NCc1cccc(Cl)c1 | – | 52 | – | – | – | 62
O=C(NCc1ccccc1)[C@@H]1CCCN1C(=O)[C@H]1CCCN1C(=O)N1CCCCC1 | · | · | · | – | · | ·
COc1ccc(C(=O)NC2CC2)cc1OC1CCN(Cc2cnn(C)c2C)CC1 | – | – | – | – | – | ·
O=C(Oc1c(-c2ccccc2)c(=O)n2c3c(cccc13)CC2)c1ccc(F)cc1 | – | 65.7 | – | – | – | – | ATG4B confirm=61.6
Cc1ccc(C(C)NC(=S)NCc2ccc(F)cc2)c(C)c1 (stereo not given) | – | 43.6 | – | – | – | 51.6
O=C(NCCc1ccccc1)OCc1cn(Cc2ccccc2C(F)(F)F)nn1 | · | · | · | – | · | ·
CCCCN1C(=N)N([C@@H](CCC)CN2CCC[C@H]2CN2C(N)=NC[C@H]2CC(C)C)C[C@H]1Cc1ccccc1 | – | – | – | – | – | ·
C=CCN1[C@H](C)COc2cc(F)ccc2S1(=O)=O | · | · | · | – | · | ·
CC1=NN(c2ccc(C(=O)O)cc2)C(=O)/C1=C\c1ccc(OC(=O)c2cccs2)cc1 | – | 85 | – | – | – | 70
Cc1cc(/C=C2\Cc3ccccc3C2=O)c(C)n1-c1ccccc1 | – | 62 | – | – | – | 62
CCN(Cc1ccccc1)c1ccc(N=Nc2nn(C)c(C)c2[N+](=O)[O-])cc1 | – | 52.7 | – | – | – | –
C=CCn1c(SCc2cc(C(C)=O)ccc2OCC)nc2ccccc2c1=O | – | 50 | – | – | – | – | ATG4B confirm=52
COC(=O)[C@H]1C[C@@]2(C#N)c3ccccc3N(C(=O)OC(C)(C)C)[C@H]2N1C(=O)OC(C)(C)C | · | · | · | – | · | ·
Cc1cccc(NC(=O)OC2CC3CC2[C@H]2CCCCN2C3)c1 (stereo not given in full) | · | · | · | – | · | ·
Cc1nn(CCC(N)=O)c2nc(-c3cccs3)cc(C(F)(F)F)c12 | – | 86.1 | – | – | – | 84.3
Cc1ccc(OCc2cc(C(=O)NCc3cc(F)ccc3C)no2)cn1 | – | 50 | – | – | – | 54
CNC12CCc3cc(OC)c(OC)c(c31)-c1cc3c(cc1C2)OCO3 (stereo not given) | · | · | · | – | · | ·
O=c1cc(O)c2sc3nc(C(F)(F)F)c4c(c3c2[nH]1)CCCCC4 | – | 45 | – | – | – | – | ATG4B confirm=59
Cc1ccccc1NC1=C(C(=O)c2ccccc2)N(C)S(=O)(=O)c2ccccc21 | – | – | – | – | – | ·
SMILES | MPTP inh | ATG4B inhibitor | MC4R barr agon | SMARCA2 act | MC4R antagonist | PLA2 counter | others
CCCOc1cccc(C(=O)N/N=C/c2coc3ccccc3c2=O)c1 | – | 43 | – | – | – | 74
CC1=C(O)C(=O)C(C2=C(O)C(=O)C(C)=C(O)C2=O)=C(O)C1=O | – | – | – | – | – | ·
O=C1CCC2(CCC(c3ccccc3)CC2)N1CCO (stereo not given) | · | · | · | – | · | ·
O=C(O)c1cccc(-n2cccc2/C=C2\SC(=O)N(Cc3ccccc3F)C2=O)c1 | – | 40.2 | – | – | – | 57.4
COc1ccc(Br)cc1CNC(=O)C1CCN(S(=O)(=O)N2CCC(C)CC2)CC1 | – | 42.1 | – | – | – | – | ATG4B confirm=66.7
O=C(NNc1ccc(C2CCCCC2)cc1)C(O)(c1ccccc1)c1cccs1 (stereo not given) | – | 67 | – | – | – | 70
O=C(C=Cc1ccc(O)c(O)c1)NCC(=O)NC(Cc1ccccc1)C(=O)O (stereo not given) | · | · | · | – | · | ·
CC(C)CN1C(=O)C[C@]2(C(=O)N(C)c3ccc(NS(=O)(=O)C4CCCCC4)cc32)C1c1ccccc1 (stereo not given in full) | · | · | · | – | · | ·
CCOC(=O)C1CCN(C(=O)C(Cc2ccc3c(c2)OCO3)NC(C)=O)CC1 (stereo not given) | · | · | · | – | · | ·
CCOC(=O)[C@]12CCCCC/C=C\1N(Cc1ccc(OC)cc1)C(=O)[C@H]2CC(=O)N1CCCC1 | · | · | · | – | · | ·
CCCCc1c(-c2ccccc2OC)ncn1Cc1cccc(F)c1F | · | · | · | – | · | ·
Cc1cccc(OCC(=O)Nc2nonc2NC(=O)COc2cccc(C)c2)c1 | – | – | – | – | – | ·
CC(C)c1ccc(NC2CCCN(C(=O)CCN3Cc4ccccc4C3=O)C2)cc1 (stereo not given) | – | 44 | – | – | – | – | ATG4B confirm=73
COc1ccc(C2C(C(C)=O)=C(C)N=c3s/c(=C\c4cc(C)n(C)c4C)c(=O)n32)c(OC)c1 (stereo not given) | – | 56 | – | – | – | 73
CC(C)c1ccc(NC2CCCN(C(=O)c3n[nH]c4c3CCC4)C2)cc1 (stereo not given) | – | 55 | – | – | – | – | ATG4B confirm=60
CC(=O)c1ccccc1OCC(O)CN1CCN(CCN2C(=O)c3cccc4cccc(c34)C2=O)CC1 (stereo not given) | – | – | – | – | – | ·
CC(C)c1cc(C(=O)Nc2cc(Cl)ccc2O)no1 | – | – | – | – | – | ·
CN(C)c1cccc(/C=C2\CC3(OC(=O)c4ccco4)CCCN2C3)c1 (stereo not given) | · | · | · | – | · | ·
S=C(Nc1ccc(Cl)cc1Cl)Nc1ccccc1Oc1ccccc1 | – | 72 | – | · | – | 79
CC(C)c1ccc(NC2CCCN(C(=O)c3cnn(C(C)C)c3)C2)cc1 (stereo not given) | – | 45 | – | – | – | – | ATG4B confirm=53
COCCOc1ccc(C(F)(F)F)cc1NC(=O)CN1C(=O)NC2(CCc3ccccc32)C1=O (stereo not given) | – | 99 | – | – | – | –
CC1(C)Cc2c(sc(NC(=S)NC(=O)c3ccccc3)c2C(=O)O)CO1 | – | 41 | – | – | – | – | ATG4B confirm=74
Cc1c(Cl)cccc1NC(=S)NCc1ccc(F)cc1 | – | 58 | – | – | – | 69
O=C(O)c1ccccc1NC(c1ccccc1)c1ccc(Cl)cc1 (stereo not given) | – | 85 | – | – | – | 87
COC(=O)c1sc(N(C)C)c(C#N)c1-c1ccccc1 | – | 44 | – | – | – | – | ATG4B confirm=64
Cc1ccc(S(=O)(=O)N(C)C[C@@H]2OCc3cnnn3CCCC(=O)N([C@@H](C)CO)C[C@H]2C)cc1 | – | · | – | – | – | ·
CN(C(=O)CCc1cn(C)c2ccccc12)c1ccc(Oc2cccnc2)cc1 | · | · | · | – | · | ·
CNC(=O)Nc1cccc(-c2cc(-c3c(Cl)cccc3Cl)no2)c1 | – | 59 | – | – | – | 65

Screening results deposited in PubChem BioAssay by several laboratories.
